ChEMBL document CHEMBL3228015, “Azaprostanoic acid derivatives. Inhibitors of arachidonic acid induced platelet aggregation” (1979)
The source made the active and inactive calls. The calls are words filed in the database; no cut-off is given here.

What was measured:
Platelet [1] = assay: Inhibition of 300 uM arachidonate-induced platelet aggregation in human platelet-rich plasma at 10 uM by turbidometric method; type: functional
Summary of the method: (§1)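 Citrated human PRP from normal donors (no aspirin for 48 h), centrifuged at 164g to remove red cells, kept at 25 °C. Reagents added as 10 μL per 1 mL PRP. Inhibitor held at 10^-5 M while arachidonate concentration varied. Turbidometric (Born) aggregation at 37 °C over 3 min; % inhibition from a single blood sample, representative of several determinations.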

Platelet [2] = assay: Inhibition of 400 uM arachidonate-induced platelet aggregation in human platelet-rich plasma at 10 uM by turbidometric method; type: functional; summary of the method: as §1
Platelet [3] = assay: Inhibition of 500 uM arachidonate-induced platelet aggregation in human platelet-rich plasma at 10 uM by turbidometric method; type: functional; summary of the method: as §1
Platelet [4] = assay: Inhibition of ADP-induced primary platelet aggregation in aspirin-treated human platelet-rich plasma at 100 uM after 2 mins by turbidometric method; type: functional
Summary of the method: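 PRP from donors free of aspirin for 48 h, centrifuged at 164g and held at 25 °C, then incubated 15 min with aspirin (1 mg/mL). Test agent (100 μM) added 2 min before 10 μM ADP. Primary aggregation compared with aspirin alone, read turbidometrically (Born) at 37 °C over 3 min.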

[5] = target: T1, Cyclooxygenase (Bos taurus) (UniProt O62664+O62698); assay: Inhibition of cyclooxygenase activity in bovine seminal vesicles assessed as arachodonic acid dependent formation of adenochrome from L-epinephrine at 100 uM; type: protein assay
Summary of the method: (§2)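 Prostaglandin synthetase from a crude freeze-dried beef seminal vesicle powder, 6.7 mg/mL per assay, solubilized with 0.05% Triton X-100. Activity measured as arachidonic acid dependent adrenochrome formation from L-epinephrine (Takeguchi–Sih method, minor modification). Highest test concentration 5×10^-4 M; indomethacin 2×10^-5 M as reference.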

[6] = target: T1, Cyclooxygenase (Bos taurus); assay: Inhibition of cyclooxygenase activity in bovine seminal vesicles assessed as arachodonic acid dependent formation of adenochrome from L-epinephrine at 500 uM; type: protein assay; summary of the method: as §2
[7] = target: T1, Cyclooxygenase (Bos taurus); assay: Inhibition of cyclooxygenase activity in bovine seminal vesicles assessed as arachodonic acid dependent formation of adenochrome from L-epinephrine at concentration of one order of magnitude greater than that necessary for 100% inhibition of platelet aggregation; summary of the method: as §2

Structure (SMILES) | inhibition [5] | inhibition [6] | inhibition [7] | inhibition (INH) (Platelet [1]) | inhibition (INH) (Platelet [2]) | inhibition (INH) (Platelet [3]) | inhibition (Platelet [4])
CCCCCNCC[C@@H]1CCC[C@@H]1CCCCCCC(=O)O | inactive |  |  | 91% | 16% | 0% | inactive
CCCCCCCN[C@H]1CCC[C@H]1CCCCCCC(=O)O (relative stereo) |  | inactive |  | 43% | 11% | 0% | inactive
CCCCCCCCN[C@H]1CCC[C@H]1CCCCCCC(=O)O (relative stereo) |  | 30% |  | 50% | 11% | 0% | 
CCCCCCN[C@H]1CCC[C@@H]1CCCCCCC(=O)O (relative stereo) |  | inactive |  | 14% | 0% | 0% | 
O=C(O)CCCCCC[C@H]1CCC[C@@H]1NCc1ccccc1 (relative stereo) |  | inactive |  | 0% | 0% | 0% | inactive
O=C(O)CCCCCC[C@@H]1CCC[C@@H]1NCc1ccccc1 (relative stereo) |  |  |  |  |  |  | inactive

Second part, led by results:

inhibition [5] | inhibition [6] | inhibition [7] | Structure (SMILES) | inhibition (INH) (Platelet [1]) | inhibition (INH) (Platelet [2]) | inhibition (INH) (Platelet [3]) | inhibition (Platelet [4])
 | 30% |  | CCCCCCCCN[C@H]1CCC[C@@H]1CCCCCCC(=O)O (relative stereo) | 71% | 7% | 0% | 
 | inactive | < 10% | CCCCCCCN[C@H]1CCC[C@@H]1CCCCCCC(=O)O (relative stereo) | 100% | 66% | 19% | inactive
